# Compound activity as filed in PubChem.
# Hits are enriched below; roughly 3.9% of the tested compounds scored in any of these assays.
# TAAR1 antagonist: human TAAR1 antagonism; Q96RJ0; CHO RD-HGA16 TAAR1, Fluo-8 calcium fluorescence, antagonist; inhibition, % at 3 µM; 360,000 tested, 1.5% active;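 active = inhibition above a per-plate cutoff, the mean inhibition of test compounds on that plate plus 3 SD, cut at about 49% in these data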;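 note: 0% = DMSO plus EC80 beta-PEA response and 100% = DMSO alone without agonist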
#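 Test system: CHO RD-HGA16 cells bearing hTAAR1 | Reagent: β-PEA, EC80 | Compound dosing: 3 µM, single point | Schedule: Dye loading 75 min at 37 °C, then 30 min room temperature | Signal: Calcium fluorescence with Fluo-8 | Evaluation: Percent inhibition of PEA-evoked calcium signal, max/basal emission ratio | Control set: DMSO-only wells and EC80 β-PEA-stimulated wells | Repeats: Singlicate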
# TAAR1 ag: agonists of human TAAR1; Q96RJ0; CHO RD-HGA16 TAAR1, Fluo-8 calcium fluorescence; vehicle wells 0%, saturating PEA agonist 100%; activation, % at 3 µM; 360,000 tested, 0.99% active; AID 624467;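 active = activation above the mean activation of all test compounds in the run plus 3 SD, cut at about 38% in these data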
#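 Test system: RD-HGA16 (CHO) cells co-expressing Gα16 and hTAAR1 / Benchmarks: DMSO vehicle as 0%, PEA at EC100 as 100% / Repeats: no replicates (n 1) / Measure: % activation from peak over basal fluorescence ratio, DMSO-to-PEA scaled / Timing: 17-24 h plating, Fluo-8 75 min 37 °C, 30 min RT / Technique: kinetic Fluo-8 calcium fluorescence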
# OX1R antag-1: antagonists of human orexin 1 receptor (OX1R); OX1R-expressing cells, FRET antagonist read-out; inhibition, % at 6.6 µM; 330,000 tested, 1.8% active; AID 485270; in the data active = inhibition mostly above about 38%, no sharp cut-off; inactive = mostly below about 40%;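 note: 0% = agonist challenge alone and 100% = reference antagonist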
# Target sequence (O43613 whole entry, looked up): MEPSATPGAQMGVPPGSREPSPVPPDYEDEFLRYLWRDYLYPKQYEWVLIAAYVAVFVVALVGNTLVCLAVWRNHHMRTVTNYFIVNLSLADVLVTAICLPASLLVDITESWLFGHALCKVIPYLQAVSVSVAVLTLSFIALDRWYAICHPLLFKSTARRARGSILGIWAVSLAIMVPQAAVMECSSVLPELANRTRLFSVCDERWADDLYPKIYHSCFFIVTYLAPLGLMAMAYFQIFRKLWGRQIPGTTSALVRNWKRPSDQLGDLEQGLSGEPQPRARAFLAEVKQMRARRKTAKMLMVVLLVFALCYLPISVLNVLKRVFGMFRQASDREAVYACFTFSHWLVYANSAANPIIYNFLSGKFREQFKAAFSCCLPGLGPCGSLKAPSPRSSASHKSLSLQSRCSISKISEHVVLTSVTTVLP
# OX1R antag-2: blocks the human orexin 1 receptor | 330,000 tested, 0.43% active | O43613 | CHO/OX1R cells, Fluo-8 calcium fluorescence, orexin A | inhibition, % at 5 µM;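 active = inhibition above its plate's threshold, mean inhibition of all tested compounds on the plate plus 3 SD, cut at about 37% in these data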;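 note: 0% = orexin A challenge wells and 100% = SB-334867-A antagonist wells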
# CHO parental Ca: counter-screen for OX1R antagonists: effect in parental CHO cells; 330,000 tested, 0.63% active; AID 463079; inhibition, % at 5.6 µM; parental CHO-K1, ATP-induced calcium, Fluo-8 fluorescence;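 active = inhibition above that plate's mean sample inhibition plus 3 SD, cut at about 26% in these data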;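 note: 0% = ATP-challenged DMSO wells and 100% = DMSO wells without ATP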
#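 Assay system: untransfected parental CHO cell line. Also added: ATP agonist challenge. Dosing: one dose, 5.6 µM nominal. Measured by: Fluo-8 fluorescence. Read-out: % inhibition. Benchmarks: ATP wells versus no-ATP DMSO wells. Repeats: no replicates.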
# Active calls of the source: *; / = no result shown.
SMILES,TAAR1 antagonist,TAAR1 ag,OX1R antag-1,OX1R antag-2,CHO parental Ca
O=C(c1ccc2c(=O)n(-c3ccccc3)c(=O)[nH]c2c1)N1CCCCC1,-5.6,-1.8,14.2,-10.8,-1.1
N#CC1=C(N)Nc2ncnn2C1c1ccc([N+](=O)[O-])cc1 (centres undefined),-1.5,1.9,68.8*,-30.1,5.0
CCCn1cc(SCC(=O)NCc2ccco2)c2ccccc21,-4.1,-1.5,15.8,-9.5,-14.6
COc1cccc(CCN2CCC(CNS(=O)(=O)c3cc(-c4cc(C)no4)ccc3C)CC2)c1,17.9,13.2,18.2,-7.9,-19.3
OC1c2cc(Cl)ccc2-c2c(Cl)cc(Cl)cc21 (centres undefined),-3.7,3.3,/,/,/
C[N+]1(CC(=O)NNc2c3ccccc3nc3ccccc23)CCOCC1,-31.4,-0.2,44.2*,-7.5,-4.2
COc1cccc(CNC(=O)[C@H]2CCCN2C(=O)[C@H]2CCCN2C(=O)c2ccc(C)c(C)c2)c1,-17.6,-0.4,/,/,/
CC(C)OC(=O)c1nnn(-c2nonc2N)c1CN1CCc2ccccc2C1,-12.9,15.6,/,/,/
COC(=O)C1=C(C)N(C)C(=NCc2ccc(OC)cc2)NC1c1cccc(F)c1 (centres undefined),-7.3,3.7,/,/,/
CCOc1cc(S(=O)(=O)NCc2ccncc2)ccc1Cl,19.9,3.1,26.0,14.4,38.0*
O=C(CN1C(=O)c2cccc3cccc(c23)C1=O)N1CCCCCC1,-10.0,3.0,56.0*,5.6,-11.2
O=C(NCc1cccnc1)[C@@H]1CC=C[C@@H]2CCN(Cc3ccc(Cl)c(Cl)c3)C(=O)[C@@H]21,12.7,2.4,28.3,-19.1,-16.1
COc1cc(CNCCc2ccc(F)cc2)ccc1OCc1ccc(Cl)nc1,-4.3,37.4,9.8,-9.5,-12.0
CC(C)(C)OC(=O)N1CCC(CNC(=O)c2ccc(F)cc2)CC1,-20.5,1.1,3.4,-14.7,0.3
Cc1ccc(C)c(OCCC(=O)NNC(=O)c2ccncc2)c1,-29.1,0.7,12.1,2.8,3.9
COc1ccc(NC(=O)COC(=O)Cn2cnc3ccccc32)cc1,-11.8,4.0,1.1,-6.9,-3.9
Cc1ccc(CN2CCN(Cc3ccccc3C(F)(F)F)CC2)cc1,-11.0,18.0,16.6,-16.1,-21.4
COC(=O)[C@H](C)NC(=O)NC1CCCc2ccccc21 (some centres undefined),/,/,4.2,61.5*,35.8*
Cc1ccc(C(=O)C(c2ccccc2)N2Cc3ccccc3C2=N)cc1 (centres undefined),/,/,41.4,-20.3,23.2
CCOCCCNC(=O)CN1C(=O)/C(=C/c2ccccc2C)Sc2ccccc21,5.2,1.6,12.1,-4.8,-11.7
CCC(=O)c1ccc(OCc2ccc(C(=O)c3ccccc3)cc2)cc1,45.2,2.7,23.8,32.7,65.0*
Cc1cccc(NC(=O)c2ccc([N+](=O)[O-])o2)c1C,-19.5,0.5,76.1*,-14.1,-0.6
COc1ccc(Br)cc1/C=C/C(=O)c1ccc(NC(C)=O)cc1,56.1*,12.6,57.7,-5.5,-5.7
COc1ccccc1N1CCN(C(=O)CCCN2C(=O)c3cccc4cccc(c34)C2=O)CC1,50.1*,16.3,18.8,-38.1,-21.1
CN(C(=O)[C@@H](Cc1ccccc1)NC(=O)[C@H]1O[C@@H](n2ccc(=O)[nH]c2=O)[C@H](O)[C@@H]1O)C1CCCCC1,-23.3,1.7,/,/,/
SMILES,TAAR1 antagonist,TAAR1 ag,OX1R antag-1,OX1R antag-2,CHO parental Ca
CCC(=O)NC1=C(NC(C)c2ccccc2)C(=O)c2ccccc2C1=O (centres undefined),-0.3,4.2,63.8*,-21.1,-11.6
COc1cccc(CNC(=O)Cn2ccc3cc(S(=O)(=O)N4CCCC4)ccc32)c1,-6.2,2.3,26.7,-9.9,-9.7
COc1ccc(NS(=O)(=O)c2ccc(C(=O)N(C)Cc3cccs3)cc2)cc1,34.4,45.0*,/,/,/
O=C(Nc1ccc(C(=O)O)cc1)/C(=C\C=C\c1ccccc1)NC(=O)c1ccccc1Br,58.6*,1.9,18.1,8.2,6.1
CC(NC(=O)COC(=O)/C(=C/c1cccs1)c1cccs1)c1ccccc1 (centres undefined),51.8*,4.7,15.4,-12.0,-14.1
Cc1c(NCc2cc(Cl)cc(Cl)c2O)c(=O)n(-c2ccccc2)n1C,15.8,6.8,9.4,-30.3,-11.6
Cc1cc(C)nc(Nc2nc(C(N)Cc3ccccc3)cs2)n1 (centres undefined),-1.7,8.8,/,/,/
O=C(NNC(=S)NC(=O)c1ccc(F)cc1)c1ccncc1,-7.3,6.3,2.5,-8.6,-5.3
Cc1cccc(CNc2ccc(C(CC(N)=O)NC(=O)c3cccc(Br)c3)cc2[N+](=O)[O-])c1 (centres undefined),8.2,0.9,15.2,3.4,-9.7
C=CCn1c2ccccc2c2nnc(SCN3C(=O)c4ccccc4C3=O)nc21,50.7*,16.1,62.4,-20.9,-28.5
C[C@@H]1CNC(=O)c2c(C(=O)Nc3cccc(Cl)c3)ncn21,-4.8,5.3,/,/,/
COc1ccc2cc(C3CC=C(CO)CN3S(=O)(=O)c3ccccc3[N+](=O)[O-])n(C(=O)OC(C)(C)C)c2c1 (centres undefined),50.0*,2.6,/,/,/
NC(=O)c1ccsc1NC(=O)c1ccc([N+](=O)[O-])o1,-3.3,8.3,33.7*,32.1,-4.5
O=C(NCCn1cc(SCc2ccc(F)cc2)c2ccccc21)c1ccccc1F,/,/,29.4,8.9,71.1*
O=C(Nc1ccc2c(c1)OCO2)c1csc([C@H]2C[C@H](O)[C@@H](CO)O2)n1,3.9,1.2,/,/,/
C=CCN1C(=O)/C(=C\C=C2\N(C)c3ccccc3C2(C)C)SC1=S,33.8,19.2,4.8,1.4,6.0
COc1ccc(CNC(=O)c2cccc3c(-c4cccc(C(N)=O)c4)coc23)cc1OC,55.7*,21.0,/,/,/
CCC(=O)Nc1ccc2nc3c(=O)[nH]c(=S)[nH]c3nc2c1,0.3,2.9,65.1*,-8.4,-0.7
Nc1nc2c(ncn2[C@@H]2O[C@H](C(=O)N[C@@H](Cc3ccccc3)C(=O)NCC3CCCCC3)[C@@H](O)[C@H]2O)c(=O)[nH]1,-15.9,1.1,/,/,/
O=S(=O)(Nc1ccc(F)cc1)c1ccc(S(=O)(=O)N2CCOCC2)cc1,38.4,60.7*,5.5,18.6,-4.8
CC(C)Cc1ccc(-c2cc3nc(NCCOc4ccccc4)ccn3n2)cc1,-14.4,13.5,/,/,/
O=C(CN1C(=O)C2CC=CCC2C1=O)Nc1nc(-c2ccc(F)cc2)cs1 (centres undefined),51.1*,28.2,11.3,0.2,-12.1
CC(Oc1ccc2c(-c3ccccc3)cc(=O)oc2c1)C(=O)NCCCn1ccnc1 (centres undefined),7.5,1.7,9.6,-11.1,-19.4
CCC(=O)NC(=S)Nc1ccccc1OC,-7.5,6.2,14.3,4.0,-9.8
Cc1ccc(C)c(CC(=O)N2CCCCC2c2cc(C(=O)Nc3cccc(C#N)c3)no2)c1 (centres undefined),44.0,48.2*,/,/,/
O=C(NCC(c1ccco1)N1CCc2ccccc2C1)c1ccc(Cl)c([N+](=O)[O-])c1 (centres undefined),3.5,4.2,36.4,-17.4,-15.4
Cc1cc(C)nc(N2CCCC(C(=O)Nc3ccc4c(c3)OCO4)C2)n1 (centres undefined),66.8*,38.0*,1.1,-10.1,-8.2
CC(C)(C)OC(=O)N1CCC[C@@H]1C(=O)N1CCC[C@@H]1C(=O)NCc1ccccc1,5.7,-0.5,/,/,/
CN(CC(=O)Nc1cccc(F)c1)C(=O)CSc1ccccc1F,-6.8,1.3,11.9,-10.9,3.9
CC(=O)[C@]1(O)Cc2c(O)c3c(c(O)c2[C@@H](O[C@H]2C[C@H](N)[C@H](O)[C@H](C)O2)C1)C(=O)c1ccccc1C3=O,/,/,53.5,42.2*,36.7*
